We go through eleven molecules from ChEMBL document CHEMBL3763137, “Design and synthesis of novel 4'-demethyl-4-deoxypodophyllotoxin derivatives as potential anticancer agents” (Bioorg Med Chem Lett, 2016).

Series [1] can be described thus: Antiproliferative activity against human HCT116 cells after 48 hrs by MTT assay. As to conditions: HCT-116, 48 h. The class given is functional, cell-based. In outline: (§1)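 Human cancer cells (HCT-116, HepG2 or MGC-803) incubated with compound for 48 h. Viability read by MTT assay. IC50 taken from dose-response curves. Mean ± SD of three separate assays.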
On the technique in general: Formazan colour is commonly taken as a measure of viable cells.

In series [2] the test system is HepG2. In words: Antiproliferative activity against human HepG2 cells after 48 hrs by MTT assay. The note with it: HepG2, 48 h. Format: functional, cell-based. In outline:
as §1

Series [3] can be described thus: Antiproliferative activity against human MGC803 cells after 48 hrs by MTT assay. Format: functional, cell-based. The note with it: MGC-803, 48 h. In outline: as §1
Series [4] in a line: Cell cycle arrest in human MGC803 cells assessed as accumulation at G0/G1 phase at 10 uM after 24 hrs by propidium iodide staining based flow cytometric analysis (reference value: 77.59 %). As to conditions: MGC-803. Format: functional. Put shortly:
(§2)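 MGC-803 cells were exposed for 24 h to 0 (untreated), 10, 20 or 40 µM. The percentage of cells in each cell-cycle phase was measured by flow cytometry. Values are mean ± SD of three independent experiments, with P compared to control.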

A short description of series [5]: Cell cycle arrest in human MGC803 cells assessed as accumulation at S phase at 10 uM after 24 hrs by propidium iodide staining based flow cytometric analysis (reference value: 20.52 %). As to conditions: MGC-803. Format: functional. In outline: as §2
Background: A flow cytometer gives signals particle by particle.

The nature of series [6]: Cell cycle arrest in human MGC803 cells assessed as accumulation at G2/M phase at 10 uM after 24 hrs by propidium iodide staining based flow cytometric analysis (reference value: 1.89 %). The note with it: MGC-803. Format: functional. Put shortly:
as §2

The nature of series [7]: Cell cycle arrest in human MGC803 cells assessed as accumulation at G0/G1 phase at 20 uM after 24 hrs by propidium iodide staining based flow cytometric analysis (reference value: 77.59 %). The class given is functional. The note with it: MGC-803. Put shortly:
as §2

The nature of series [8]: Cell cycle arrest in human MGC803 cells assessed as accumulation at S phase at 20 uM after 24 hrs by propidium iodide staining based flow cytometric analysis (reference value: 20.52 %). The note with it: MGC-803. Format: functional. Put shortly:
as §2

Series [9] is described as follows: Cell cycle arrest in human MGC803 cells assessed as accumulation at G2/M phase at 20 uM after 24 hrs by propidium iodide staining based flow cytometric analysis (reference value: 1.89 %). Format: functional. The note with it: MGC-803. In outline: as §2
Series [10] in a line: Cell cycle arrest in human MGC803 cells assessed as accumulation at G0/G1 phase at 40 uM after 24 hrs by propidium iodide staining based flow cytometric analysis (reference value: 77.59 %). Format: functional. As to conditions: MGC-803. In outline:
as §2

The nature of series [11]: Cell cycle arrest in human MGC803 cells assessed as accumulation at S phase at 40 uM after 24 hrs by propidium iodide staining based flow cytometric analysis (reference value: 20.52 %). The note with it: MGC-803. The class given is functional. In outline:
as §2

A short description of series [12]: Cell cycle arrest in human MGC803 cells assessed as accumulation at G2/M phase at 40 uM after 24 hrs by propidium iodide staining based flow cytometric analysis (reference value: 1.89 %). Format: functional. The note with it: MGC-803. In outline:
as §2

A short description of series [13]: Cell cycle arrest in human MGC803 cells assessed as accumulation at G2/M phase after 24 hrs by propidium iodide staining based flow cytometric analysis. The class given is functional. As to conditions: MGC-803. Put shortly:
as §2

Series [14] in a line: Downregulation of cyclin A expression in human MGC803 cells after 24 hrs by Western blot analysis. The class given is functional, cell-based. As to conditions: MGC-803. In outline: (§3)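 MGC-803 cells were incubated for 24 h at 0, 10, 20 or 40 µM. Levels of cyclin A, cyclin B, CDK1, cdc25c and p21 were detected by Western blot with specific antibodies, with P compared to 0 µM.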
(Immunoblotting shows a protein as a band on a membrane.)

Series [15] is described as follows: Downregulation of cyclin B expression in human MGC803 cells after 24 hrs by Western blot analysis. The class given is functional, cell-based. The note with it: MGC-803. In outline:
as §3

Series [16] in a line: Downregulation of CDK1 expression in human MGC803 cells after 24 hrs by Western blot analysis. The class given is functional, cell-based. The note with it: MGC-803. In outline: as §3
Series [17] is described as follows: Downregulation of CDK2 expression in human MGC803 cells at 10 to 40 uM after 24 hrs by Western blot analysis. The class given is functional, cell-based. The note with it: MGC-803.
Series [18] is described as follows: Downregulation of cdc25c expression in human MGC803 cells at 10 to 40 uM after 24 hrs by Western blot analysis. The class given is functional, cell-based. As to conditions: MGC-803. In outline:
as §3

The nature of series [19]: Upregulation of p21 expression in human MGC803 cells at 10 to 40 uM after 24 hrs by Western blot analysis. The class given is functional, cell-based. As to conditions: MGC-803. In outline: as §3
The subject of series [20] is Mus musculus. In words: Toxicity in ICR mouse xenografted with human HepG2 cells assessed as body weight at 1 mg/kg, iv administered every 2 days measured on day 1 (reference value: 21 +/- 0.89 g). The note with it: in vivo, 48 h. The class given is organism-based.
The subject of series [21] is Mus musculus. In words: Toxicity in ICR mouse xenografted with human HepG2 cells assessed as body weight at 2 mg/kg, iv administered every 2 days measured on day 1 (reference value: 21 +/- 0.89 g). Format: organism-based. The note with it: in vivo, 48 h.
Series [22] deals with Mus musculus. In words: Toxicity in ICR mouse xenografted with human HepG2 cells assessed as body weight at 4 mg/kg, iv administered every 2 days measured on day 1 (reference value: 21 +/- 0.89 g). The class given is organism-based. As to conditions: in vivo, 48 h.
In series [23] the test system is Mus musculus. In words: Toxicity in ICR mouse xenografted with HepG2 cells assessed as body weight at 1 mg/kg, iv administered every 2 days measured on day 14 (reference value: 30.10 +/- 2.39 g). The note with it: in vivo, 48 h. Format: organism-based.
The test system of series [24] is Mus musculus. In words: Toxicity in ICR mouse xenografted with HepG2 cells assessed as body weight at 2 mg/kg, iv administered every 2 days measured on day 14 (reference value: 30.10 +/- 2.39 g). The class given is organism-based. As to conditions: in vivo, 48 h.
The subject of series [25] is Mus musculus. In words: Toxicity in ICR mouse xenografted with HepG2 cells assessed as body weight at 4 mg/kg, iv administered every 2 days measured on day 14 (reference value: 30.10 +/- 2.39 g). Format: organism-based. The note with it: in vivo, 48 h.
Series [26] deals with HepG2. In words: Antitumor activity against human HepG2 cells xenografted in ICR mouse assessed as tumor growth inhibition at 4 mg/kg, iv administered every 2 days measured after 14 days relative to control. The class given is functional. The note with it: read-out: TGI. Put shortly:
(§4)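 HepG2 xenografts established in ICR mice, then randomized into four groups (n = 10 each). Compound given intravenously every two days; control group received vehicle at 0.4 mL/mouse. Tumors weighed after two weeks (day 14); inhibitory ratio calculated versus vehicle control. Body weights recorded on days 1 and 14.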

For series [27], the system named is HepG2. Nature of the series: Antitumor activity against human HepG2 cells xenografted in ICR mouse assessed as tumor growth inhibition at 1 mg/kg, iv administered every 2 days measured after 14 days relative to control. As to conditions: read-out: TGI. The class given is functional. In outline: as §4
Series [28] concerns HepG2. Nature of the series: Antitumor activity against human HepG2 cells xenografted in ICR mouse assessed as tumor growth inhibition at 2 mg/kg, iv administered every 2 days measured after 14 days relative to control. Format: functional. As to conditions: read-out: TGI. Put shortly:
as §4

Series [29] in a line: Cell cycle arrest in human MGC803 cells assessed as decrease in cell level at G1 phase after 24 hrs by propidium iodide staining based flow cytometric analysis. As to conditions: MGC-803. Format: functional. Put shortly:
as §2

Series [30] relates to HepG2. In words: Antitumor activity against human HepG2 cells xenografted in iv dosed ICR mouse assessed as tumor retardation effect administered every 2 days measured after 14 days. The class given is functional, organism-based.

pIC50: −log10 of the molar value. Active and inactive are the calls of the source. No cut-off for these calls is given here.

Take `COc1cc([C@@H]2c3cc4c(cc3C[C@H]3COC(=O)[C@@H]32)OCO4)cc(OC)c1OCC(=O)Nc1ccccc1`: the pIC50 – broadly, the negative decadic logarithm of the IC50, by convention in mol/L – in series [1] is less than 5.00; in series [2], less than 5.00; in series [3], 5.60.

In the case of `COc1cc([C@@H]2c3cc4c(cc3C[C@H]3COC(=O)[C@@H]32)OCO4)cc(OC)c1OCC(=O)Nc1cccc([N+](=O)[O-])c1`, the pIC50 was 5.49 in series [1], less than 5.00 in [2] and 5.55 in series [3].

On to `COc1cc([C@@H]2c3cc4c(cc3C[C@H]3COC(=O)[C@@H]32)OCO4)cc(OC)c1OCC(=O)Nc1ccccc1C`, for which the pIC50 in series [1] was less than 5.00; in series [2], 5.11; in series [3] it was 5.39.

Take `COc1cc([C@@H]2c3cc4c(cc3[C@@H](O[C@@H]3O[C@@H]5CO[C@@H](C)O[C@H]5[C@H](O)[C@H]3O)[C@H]3COC(=O)[C@H]23)OCO4)cc(OC)c1O` [ETOPOSIDE]: the pIC50 was 5.77 in series [1], 5.25 in series [2] and less than 5.00 in [3].

Regarding `COc1cc([C@@H]2c3cc4c(cc3C[C@H]3COC(=O)[C@@H]32)OCO4)cc(OC)c1OCC(=O)Nc1c(C)cccc1Cl`, the values for the pIC50 in series [1], in series [2] and in series [3] were less than 5.00, less than 5.00 and 5.21, respectively.

In the case of `COc1cc([C@@H]2c3cc4c(cc3C[C@H]3COC(=O)[C@@H]32)OCO4)cc(OC)c1OCC(=O)Nc1ccccc1F`, the pIC50 in [1] is 5.66; in series [2], 5.97; in series [3] it was 6.66. Moreover, the Activity in [4] was 41.9%; in [5], 50.8%; in [6] it was 7.29%; in series [7], 7.22%; in [8], 20.5%; in series [9], 72.3%. Further, the Activity in [10] was 1.8%; in [11], 22.7%; in [12], 75.5%; in [13], “Dose-dependent effect”; in series [14] it was “Dose-dependent effect”; in [15] it was “Dose-dependent effect”. Moreover, the Activity result in series [16] was “Dose-dependent effect”; in series [20] it was 20.82 g; in [21] it was 20.91 g; in [22], 21.3 g; in [23] it was 29.09 g; in series [24] it was 28.36 g. Moreover, the Activity in series [25] is 27.2 g; in series [29], “Dose-dependent effect”; in [30], “Dose-dependent effect”. Also, the outcome in series [17] was inactive. For the same molecule, the result in series [18] and in series [19] was Active. In addition, in [26], the inhibition in vivo at 4 mg/kg was found to be 45.6%. Further, the inhibition in vivo at 1 mg/kg in series [27] came out at 6.09%. Besides, the inhibition in vivo at 2 mg/kg in [28] was found to be 26.6%.

Consider `COc1cc([C@@H]2c3cc4c(cc3C[C@H]3COC(=O)[C@@H]32)OCO4)cc(OC)c1OCC(=O)Nc1ccccc1[N+](=O)[O-]`, for which the pIC50 in [1], in [2] and in series [3] was less than 5.00 throughout.

Consider `COc1ccc(NC(=O)COc2c(OC)cc([C@@H]3c4cc5c(cc4C[C@H]4COC(=O)[C@@H]43)OCO5)cc2OC)cc1`, for which the pIC50 in [1], in series [2] and in series [3] was less than 5.00 in each case.

For `COc1cc([C@@H]2c3cc4c(cc3C[C@H]3COC(=O)[C@@H]32)OCO4)cc(OC)c1OCC(=O)Nc1ccccc1Cl`, the pIC50 in [1], in series [2] and in [3] was less than 5.00 throughout.

For the molecule `COc1cc([C@@H]2c3cc4c(cc3C[C@H]3COC(=O)[C@@H]32)OCO4)cc(OC)c1OCC(=O)Nc1cccc(F)c1`, the pIC50 in series [1], in series [2] and in series [3] was less than 5.00 throughout.

On to `COc1cc([C@@H]2c3cc4c(cc3C[C@H]3COC(=O)[C@@H]32)OCO4)cc(OC)c1OCC(=O)Nc1cccc(Cl)c1`, for which the pIC50 in series [1] is 5.57; in series [2], 5.53; in series [3], 5.91.
